Among the data in ChEMBL document CHEMBL5143728, “Next-Generation Diprovocims with Potent Human and Murine TLR1/TLR2 Agonist Activity That Activate the Innate and Adaptive Immune Response” (J Med Chem, 2022) are Activity values, retold here.

The target in assay [1] is Toll-like receptor 1/2 (Mus musculus) (UniProt Q9QUN7+Q9EPQ1). The assay can be described thus: Agonist activity at TLR1/TLR2 in wild type C57BL/6J mouse macrophages assessed as stimulation of TNF alpha release measured for 4 hrs by ELISA based assay relative to diprovocim-1. It counts as cell-based. Also noted: Activity: concentration or dose not given beside the values. As to conditions: Macrophage. The method, boiled down: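 Thioglycolate-elicited peritoneal macrophages from wild type C57BL/6J mice, harvested by PBS lavage 4 d after i.p. 4% thioglycolate. Cultured in DMEM/10% FBS at 37 °C, 5% CO2, seeded at 1 × 10⁵ cells/well and exposed to graded compound concentrations for 4 h, with final DMSO ≤0.5% held constant. LPS served as positive control. Supernatant mouse TNF-α was read by ELISA. EC50 from duplicate means.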
In general terms: In an ELISA, binding on a coated surface is turned into a signal by an enzyme label.

In another assay the target is Toll-like receptor 1/2 (Homo sapiens, UniProt O60603+Q15399). The assay can be described thus: Agonist activity at TLR1/TLR2 in human THP-1 derived macrophages assessed as stimulation of TNF alpha release measured for 4 hrs by ELISA based assay relative to diprovocim-1. Details: Activity: concentration or dose not given beside the values. The format is cell-based. In a few lines:
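THP-1 cells differentiated with 100 nM PMA in RPMI/10% FBS for 24 h, washed, then rested 24 h in fresh medium. Seeded at 0.5 × 10⁵ cells/well and exposed to graded compound concentrations for 4 h, with final DMSO held at 0.1%. LPS served as positive control and DMSO as negative control. Supernatant human TNF-α was read by ELISA. EC50 from duplicate means.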

The structures appear in SMILES notation.

`CC(C)(C)C(=O)NCC(=O)OCCCCCCCCCCCCNC(=O)[C@@H]1CN(C(=O)c2ccc(C(=O)N3C[C@@H](C(=O)N[C@H]4C[C@@H]4c4ccccc4)[C@H](C(=O)N[C@H]4C[C@@H]4c4ccccc4)C3)cc2)C[C@H]1C(=O)N[C@H]1C[C@@H]1c1ccccc1`: the Activity (in assay [1] (filed as agonist); at Toll-like receptor 1/2 (filed as agonist)) was 110% in each case.

`CC(C)(C)OC(=O)NC1(C(=O)OCCCCCCCCCCCCNC(=O)[C@@H]2CN(C(=O)c3ccc(C(=O)N4C[C@@H](C(=O)N[C@H]5C[C@@H]5c5ccccc5)[C@H](C(=O)N[C@H]5C[C@@H]5c5ccccc5)C4)cc3)C[C@H]2C(=O)N[C@H]2C[C@@H]2c2ccccc2)CC1`: the Activity in assay [1] (filed as agonist) came out at 220%; at Toll-like receptor 1/2 (filed as agonist), 100%.

Turning to `CC(=O)OCCCCCCCCCCCCNC(=O)[C@@H]1CN(C(=O)c2ccc(C(=O)N3C[C@@H](C(=O)N[C@H]4C[C@@H]4c4ccccc4)[C@H](C(=O)N[C@H]4C[C@@H]4c4ccccc4)C3)cc2)C[C@H]1C(=O)N[C@H]1C[C@@H]1c1ccccc1`, the Activity in assay [1] (filed as agonist) was determined as 140%; at Toll-like receptor 1/2 (filed as agonist), 90%.

As for `O=C(OCCCCCCCCCCCCNC(=O)[C@@H]1CN(C(=O)c2ccc(C(=O)N3C[C@@H](C(=O)N[C@H]4C[C@@H]4c4ccccc4)[C@H](C(=O)N[C@H]4C[C@@H]4c4ccccc4)C3)cc2)C[C@H]1C(=O)N[C@H]1C[C@@H]1c1ccccc1)c1ccc(O)cc1`, the Activity in assay [1] (filed as agonist) was determined as 540%; on Toll-like receptor 1/2 (filed as agonist), 100%.

Take `O=C(O)CNC(=O)CCCCCCCCCCCNC(=O)[C@@H]1CN(C(=O)c2ccc(C(=O)N3C[C@@H](C(=O)N[C@H]4C[C@@H]4c4ccccc4)[C@H](C(=O)N[C@H]4C[C@@H]4c4ccccc4)C3)cc2)C[C@H]1C(=O)N[C@H]1C[C@@H]1c1ccccc1`: the Activity in assay [1] is 30%; at Toll-like receptor 1/2 (filed as agonist) it was 110%.

In the case of `CC(C)(C)OC(=O)c1ccc(C(=O)NCCOCCCCCCCCCCCCNC(=O)[C@@H]2CN(C(=O)c3ccc(C(=O)N4C[C@@H](C(=O)N[C@H]5C[C@@H]5c5ccccc5)[C@H](C(=O)N[C@H]5C[C@@H]5c5ccccc5)C4)cc3)C[C@H]2C(=O)N[C@H]2C[C@@H]2c2ccccc2)cc1`, the Activity turned out to be 160% in assay [1] (filed as agonist) and 110% at Toll-like receptor 1/2 (filed as agonist).

Regarding `CN(CC(=O)OCCCCCCCCCCCCNC(=O)[C@@H]1CN(C(=O)c2ccc(C(=O)N3C[C@@H](C(=O)N[C@H]4C[C@@H]4c4ccccc4)[C@H](C(=O)N[C@H]4C[C@@H]4c4ccccc4)C3)cc2)C[C@H]1C(=O)N[C@H]1C[C@@H]1c1ccccc1)C(=O)OC(C)(C)C`, the figures for the Activity (in assay [1] (filed as agonist); on Toll-like receptor 1/2 (filed as agonist)) were 110% and 100%, respectively.

On to `Nc1ccc(C(=O)OCCCCCCCCCCCCNC(=O)[C@@H]2CN(C(=O)c3ccc(C(=O)N4C[C@@H](C(=O)N[C@H]5C[C@@H]5c5ccccc5)[C@H](C(=O)N[C@H]5C[C@@H]5c5ccccc5)C4)cc3)C[C@H]2C(=O)N[C@H]2C[C@@H]2c2ccccc2)cc1`, for which the figures for the Activity (in assay [1] (filed as agonist); on Toll-like receptor 1/2 (filed as agonist)) were 300% and 100%, respectively.

As for `N#CCC(=O)OCCCCCCCCCCCCNC(=O)[C@@H]1CN(C(=O)c2ccc(C(=O)N3C[C@@H](C(=O)N[C@H]4C[C@@H]4c4ccccc4)[C@H](C(=O)N[C@H]4C[C@@H]4c4ccccc4)C3)cc2)C[C@H]1C(=O)N[C@H]1C[C@@H]1c1ccccc1`, the Activity in assay [1] (filed as agonist) is 120%; at Toll-like receptor 1/2 (filed as agonist), 130%.

Consider `[N-]=[N+]=NCC(=O)OCCCCCCCCCCCCNC(=O)[C@@H]1CN(C(=O)c2ccc(C(=O)N3C[C@@H](C(=O)N[C@H]4C[C@@H]4c4ccccc4)[C@H](C(=O)N[C@H]4C[C@@H]4c4ccccc4)C3)cc2)C[C@H]1C(=O)N[C@H]1C[C@@H]1c1ccccc1`, for which the results for the Activity (in assay [1] (filed as agonist); on Toll-like receptor 1/2 (filed as agonist)) were 120% and 100%, respectively.

As for `CC(C)(C)OC(=O)N[C@@H](COCc1ccccc1)C(=O)OCCCCCCCCCCCCNC(=O)[C@@H]1CN(C(=O)c2ccc(C(=O)N3C[C@@H](C(=O)N[C@H]4C[C@@H]4c4ccccc4)[C@H](C(=O)N[C@H]4C[C@@H]4c4ccccc4)C3)cc2)C[C@H]1C(=O)N[C@H]1C[C@@H]1c1ccccc1`, the Activity in assay [1] (filed as agonist) came out at 370%; on Toll-like receptor 1/2 (filed as agonist) it was 100%.

`Nc1ccc(COCCCCCCCCCCCCNC(=O)[C@@H]2CN(C(=O)c3ccc(C(=O)N4C[C@@H](C(=O)N[C@H]5C[C@@H]5c5ccccc5)[C@H](C(=O)N[C@H]5C[C@@H]5c5ccccc5)C4)cc3)C[C@H]2C(=O)N[C@H]2C[C@@H]2c2ccccc2)cc1`: the Activity worked out at 130% in assay [1] (filed as agonist) and 90% on Toll-like receptor 1/2 (filed as agonist).

With `O=C(O)/C=C/C(=O)NCC(=O)OCCCCCCCCCCCCNC(=O)[C@@H]1CN(C(=O)c2ccc(C(=O)N3C[C@@H](C(=O)N[C@H]4C[C@@H]4c4ccccc4)[C@H](C(=O)N[C@H]4C[C@@H]4c4ccccc4)C3)cc2)C[C@H]1C(=O)N[C@H]1C[C@@H]1c1ccccc1`, the Activity in assay [1] (filed as agonist) was 60%; on Toll-like receptor 1/2 (filed as agonist) it was 100%.

Consider `CC(C)[C@H](NC(=O)OC(C)(C)C)C(=O)OCCCCCCCCCCCCNC(=O)[C@@H]1CN(C(=O)c2ccc(C(=O)N3C[C@@H](C(=O)N[C@H]4C[C@@H]4c4ccccc4)[C@H](C(=O)N[C@H]4C[C@@H]4c4ccccc4)C3)cc2)C[C@H]1C(=O)N[C@H]1C[C@@H]1c1ccccc1`, for which the results for the Activity (in assay [1] (filed as agonist); at Toll-like receptor 1/2 (filed as agonist)) were 180% and 100%, respectively.

Regarding `O=C(O)c1ccc(C(=O)OCCCCCCCCCCCCNC(=O)[C@@H]2CN(C(=O)c3ccc(C(=O)N4C[C@@H](C(=O)N[C@H]5C[C@@H]5c5ccccc5)[C@H](C(=O)N[C@H]5C[C@@H]5c5ccccc5)C4)cc3)C[C@H]2C(=O)N[C@H]2C[C@@H]2c2ccccc2)cc1`, the Activity is 120% in assay [1] (filed as agonist) and 100% on Toll-like receptor 1/2 (filed as agonist).

Turning to `C#CCOCC(=O)OCCCCCCCCCCCCNC(=O)[C@@H]1CN(C(=O)c2ccc(C(=O)N3C[C@@H](C(=O)N[C@H]4C[C@@H]4c4ccccc4)[C@H](C(=O)N[C@H]4C[C@@H]4c4ccccc4)C3)cc2)C[C@H]1C(=O)N[C@H]1C[C@@H]1c1ccccc1`, the Activity in assay [1] (filed as agonist) was 110%; at Toll-like receptor 1/2, 30%.

Take `O=C(NCCCCCCCCCCCCOCc1ccc([N+](=O)[O-])cc1)[C@@H]1CN(C(=O)c2ccc(C(=O)N3C[C@@H](C(=O)N[C@H]4C[C@@H]4c4ccccc4)[C@H](C(=O)N[C@H]4C[C@@H]4c4ccccc4)C3)cc2)C[C@H]1C(=O)N[C@H]1C[C@@H]1c1ccccc1`: the Activity in assay [1] (filed as agonist) came to 230%; on Toll-like receptor 1/2 (filed as agonist), 110%.

As to `O=C(CNC(=O)C(F)(F)F)OCCCCCCCCCCCCNC(=O)[C@@H]1CN(C(=O)c2ccc(C(=O)N3C[C@@H](C(=O)N[C@H]4C[C@@H]4c4ccccc4)[C@H](C(=O)N[C@H]4C[C@@H]4c4ccccc4)C3)cc2)C[C@H]1C(=O)N[C@H]1C[C@@H]1c1ccccc1`, the Activity (in assay [1] (filed as agonist); at Toll-like receptor 1/2 (filed as agonist)) was 100% each time.

In the case of `CC(C)(C)OC(=O)N1CCC[C@H]1C(=O)OCCCCCCCCCCCCNC(=O)[C@@H]1CN(C(=O)c2ccc(C(=O)N3C[C@@H](C(=O)N[C@H]4C[C@@H]4c4ccccc4)[C@H](C(=O)N[C@H]4C[C@@H]4c4ccccc4)C3)cc2)C[C@H]1C(=O)N[C@H]1C[C@@H]1c1ccccc1`, the Activity stood at 100% in assay [1] (filed as agonist) and 90% at Toll-like receptor 1/2 (filed as agonist).

For the compound `CC(C)(C)OC(=O)CNC(=O)CCCCCCCCCCCNC(=O)[C@@H]1CN(C(=O)c2ccc(C(=O)N3C[C@@H](C(=O)N[C@H]4C[C@@H]4c4ccccc4)[C@H](C(=O)N[C@H]4C[C@@H]4c4ccccc4)C3)cc2)C[C@H]1C(=O)N[C@H]1C[C@@H]1c1ccccc1`, the Activity amounted to 70% in assay [1] (filed as agonist) and 100% at Toll-like receptor 1/2 (filed as agonist).

On to `NC(=O)CCCCCCCCCCCNC(=O)[C@@H]1CN(C(=O)c2ccc(C(=O)N3C[C@@H](C(=O)N[C@H]4C[C@@H]4c4ccccc4)[C@H](C(=O)N[C@H]4C[C@@H]4c4ccccc4)C3)cc2)C[C@H]1C(=O)N[C@H]1C[C@@H]1c1ccccc1`, for which the Activity in assay [1] (filed as agonist) came out at 120%; on Toll-like receptor 1/2 (filed as agonist) it was 110%.

With `CN(C)CC(=O)OCCCCCCCCCCCCNC(=O)[C@@H]1CN(C(=O)c2ccc(C(=O)N3C[C@@H](C(=O)N[C@H]4C[C@@H]4c4ccccc4)[C@H](C(=O)N[C@H]4C[C@@H]4c4ccccc4)C3)cc2)C[C@H]1C(=O)N[C@H]1C[C@@H]1c1ccccc1`, the Activity was determined as 140% in assay [1] (filed as agonist) and 100% on Toll-like receptor 1/2 (filed as agonist).

Take `CC(C)(C)OC(=O)NCCOCCCCCCCCCCCCNC(=O)[C@@H]1CN(C(=O)c2ccc(C(=O)N3C[C@@H](C(=O)N[C@H]4C[C@@H]4c4ccccc4)[C@H](C(=O)N[C@H]4C[C@@H]4c4ccccc4)C3)cc2)C[C@H]1C(=O)N[C@H]1C[C@@H]1c1ccccc1`: the Activity was found to be 220% in assay [1] (filed as agonist) and 100% at Toll-like receptor 1/2 (filed as agonist).

For the compound `CC(C)(C)OC(=O)NCC(=O)NCC(=O)OCCCCCCCCCCCCNC(=O)[C@@H]1CN(C(=O)c2ccc(C(=O)N3C[C@@H](C(=O)N[C@H]4C[C@@H]4c4ccccc4)[C@H](C(=O)N[C@H]4C[C@@H]4c4ccccc4)C3)cc2)C[C@H]1C(=O)N[C@H]1C[C@@H]1c1ccccc1`, the Activity (in assay [1] (filed as agonist); at Toll-like receptor 1/2 (filed as agonist)) was 110% in each case.

For `CC(C)(C)OC(=O)c1ccc(C(=O)NCC(=O)OCCCCCCCCCCCCNC(=O)[C@@H]2CN(C(=O)c3ccc(C(=O)N4C[C@@H](C(=O)N[C@H]5C[C@@H]5c5ccccc5)[C@H](C(=O)N[C@H]5C[C@@H]5c5ccccc5)C4)cc3)C[C@H]2C(=O)N[C@H]2C[C@@H]2c2ccccc2)cc1`, the Activity in assay [1] (filed as agonist) is 130%; at Toll-like receptor 1/2 (filed as agonist), 100%.

As to `C#CCN(C)CC(=O)OCCCCCCCCCCCCNC(=O)[C@@H]1CN(C(=O)c2ccc(C(=O)N3C[C@@H](C(=O)N[C@H]4C[C@@H]4c4ccccc4)[C@H](C(=O)N[C@H]4C[C@@H]4c4ccccc4)C3)cc2)C[C@H]1C(=O)N[C@H]1C[C@@H]1c1ccccc1`, the Activity worked out at 100% in assay [1] (filed as agonist) and 40% at Toll-like receptor 1/2 (filed as agonist).
